Test results taken from ChEMBL document CHEMBL2057138, “Design and synthesis of marine fungal phthalide derivatives as PPAR-γ agonists” (Bioorg Med Chem, 2012).
Activity calls are given as the source filed them. The rule behind the calls is not given here.

molecular target: Peroxisome proliferator-activated receptor gamma (Homo sapiens) (UniProt P37231); assay: Agonist activity at PPARgamma in rat Ac2F cells assessed as luciferase activity at 0.1 to 10 uM after 6 hrs by reporter gene assay

| Activity | SMILES |
| --- | --- |
| Active | CCCCCCCCC1OC(=O)c2cccc(O)c21 (stereo not given) |
| Active | CCCCCCCCC1OC(=O)c2c(O)cccc21 (racemic) |

molecular target: T1, Peroxisome proliferator-activated receptor gamma (Homo sapiens) (UniProt P37231); assay: Binding affinity to GST-tagged PPARgamma LBD at 50 uM after 4 hrs by TR-FRET competitive binding assay
T1 sequence (whole entry): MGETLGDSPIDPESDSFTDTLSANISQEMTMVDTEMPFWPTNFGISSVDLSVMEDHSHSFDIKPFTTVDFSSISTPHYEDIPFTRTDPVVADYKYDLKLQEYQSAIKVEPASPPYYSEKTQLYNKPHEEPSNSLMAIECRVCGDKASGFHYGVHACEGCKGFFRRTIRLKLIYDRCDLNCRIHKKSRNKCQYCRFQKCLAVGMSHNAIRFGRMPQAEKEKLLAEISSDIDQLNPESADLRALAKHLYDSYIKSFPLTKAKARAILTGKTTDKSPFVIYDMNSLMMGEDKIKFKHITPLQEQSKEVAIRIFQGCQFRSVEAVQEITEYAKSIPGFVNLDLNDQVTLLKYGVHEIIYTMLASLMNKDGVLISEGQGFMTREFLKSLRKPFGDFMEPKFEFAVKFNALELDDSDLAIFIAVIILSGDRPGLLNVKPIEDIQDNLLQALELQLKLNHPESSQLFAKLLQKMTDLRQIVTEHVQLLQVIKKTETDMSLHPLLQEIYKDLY
Procedure, shortened: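 LanthaScreen TR-FRET competitive binding. Mix of 0.5 nM GST-tagged PPAR-γ LBD, 5 nM terbium anti-GST antibody and 5 nM Fluormone Pan-PPAR Green tracer, with compound at 50 µM and DMSO solvent control. Incubated 4 h in the dark. Read as the 520/495 nm emission ratio (counting 0.1 s, integration 20 µs). Mean + s.d., n = 3.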

| Activity | SMILES |
| --- | --- |
| Active | CCCCCCCCC1OC(=O)c2cccc(O)c21 (stereo not given) |
| inactive | O=C1OC(=O)c2c1cccc2[N+](=O)[O-] |
| inactive | CCCCCCCCCC(=O)Oc1cccc2c1C(=O)OC2=O |
| Active | CCCCCCCCC1OC(=O)c2c(O)cccc21 (racemic) |
| Active | O=C1OC(=O)c2c(O)cccc21 |

Further lines, the compound ahead of its results:

| SMILES | Activity |
| --- | --- |
| CN(CCOc1ccc(CC2SC(=O)NC2=O)cc1)c1ccccn1 (stereo not given) | Active |
| CCCCCCCCC1(CCCCCCCC)OC(=O)c2c(O)cccc21 | inactive |
| CCCCCCCCC1(O)OC(=O)c2c(O)cccc21 (stereo not given) | inactive |
| CCCCCCCCC1(O)OC(=O)c2c(OCc3ccccc3)cccc21 (stereo not given) | inactive |
| CCCCCCCCOC(=O)c1cccc(O)c1C(=O)O | Active |
| CCCCCCCCC1(OCc2ccccc2)OC(=O)c2c(OCc3ccccc3)cccc21 (stereo not given) | inactive |
| CCCCCCCCC1(OC)OC(=O)c2c(OCc3ccccc3)cccc21 (stereo not given) | inactive |
| CCCCCCCCC1OC(=O)c2c(OC)cccc21 (stereo not given) | inactive |
| CCCCCCCCC1(O)OC(=O)c2cccc(O)c21 (stereo not given) | inactive |
| CCCCCCCCC1(CCCCCCCC)OC(=O)c2cccc(O)c21 | inactive |
| CCCCCCCCOC(=O)c1cccc([N+](=O)[O-])c1C(=O)O | Active |
| O=C1OC(=O)c2ccccc21 | inactive |

molecular target: Peroxisome proliferator-activated receptor gamma (Homo sapiens) (UniProt P37231); assay: Agonist activity at PPARgamma in rat Ac2F cells assessed as luciferase activity after 6 hrs by reporter gene assay

| Activity | SMILES |
| --- | --- |
| Dose-dependent effect | CCCCCCCCC1OC(=O)c2c(O)cccc21 (racemic) |
